Measured values: ChEMBL document CHEMBL1151955, “Activation of PPARgamma by metabolites from the flowers of purple coneflower (Echinacea purpurea)” (J Nat Prod, 2009)
Each block holds one molecule with its values, some of them ahead of it. Active and inactive are the calls of the source. The calls are words filed in the database; no cut-off is given here.

Columns and labels:
[1] = molecular target: T1, Peroxisome proliferator-activated receptor gamma (Homo sapiens) (UniProt P37231); assay: Agonist activity at human PPARgamma ligand binding domain expressed in MEF cells co-transfected with Gal4-responsive luciferase vector assessed as photinus/renilla luciferase activity at 100 uM by transactivation assay relative to control; format: cell-based
T1 sequence (whole entry): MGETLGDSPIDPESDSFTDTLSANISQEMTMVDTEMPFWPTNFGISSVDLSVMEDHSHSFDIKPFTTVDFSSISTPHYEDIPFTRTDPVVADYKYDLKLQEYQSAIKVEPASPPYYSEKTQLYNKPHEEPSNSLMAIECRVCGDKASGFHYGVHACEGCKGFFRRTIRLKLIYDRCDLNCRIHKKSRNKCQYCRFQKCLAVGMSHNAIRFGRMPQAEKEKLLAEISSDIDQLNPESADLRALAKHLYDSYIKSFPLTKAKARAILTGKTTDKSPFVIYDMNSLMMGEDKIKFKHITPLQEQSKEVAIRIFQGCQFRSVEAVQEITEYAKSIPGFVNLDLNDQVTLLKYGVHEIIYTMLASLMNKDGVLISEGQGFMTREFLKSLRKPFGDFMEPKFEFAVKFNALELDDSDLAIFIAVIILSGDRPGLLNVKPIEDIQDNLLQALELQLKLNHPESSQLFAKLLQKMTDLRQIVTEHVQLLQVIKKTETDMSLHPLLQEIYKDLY
Outline: (§1)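 Mouse embryonic fibroblasts were transiently transfected at 50-70% confluence. Each well got 2.5 ng pRL-CMV Renilla vector, 30 ng Gal4-responsive luciferase reporter and 15 ng pM-hPPARγ-LBD. Medium was changed at 6 h to DMEM with vehicle (0.1% DMSO), 1 µM rosiglitazone or compound. Cells were lysed 18 h post-transfection for dual luciferase. Photinus was normalized to Renilla and expressed as fold over vehicle. Triplicates, each read in duplicate.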

[2] = molecular target: T1, Peroxisome proliferator-activated receptor gamma (Homo sapiens); assay: Agonist activity at human PPARgamma ligand binding domain expressed in MEF cells co-transfected with Gal4-responsive luciferase vector assessed as photinus/renilla luciferase activity at 40 uM by transactivation assay relative to control; format: cell-based; outline: as §1
[3] = tested on: 3T3-L1; assay: Increase in insulin-stimulated [14C]2-deoxy-D-glucose uptake in mouse 3T3L1 cells after 48 hrs by scintillation counting; format: functional, cell-based
Outline: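 MDI-differentiated 3T3-L1 adipocytes were treated with compound or 1 µM rosiglitazone from day 8 for 48 h, then serum-starved 2 h at 37 °C. Cells were incubated in KRHB pH 7.4 for 30 min, insulin was added for 15 min, then [14C]2-deoxy-D-glucose at 1.0 mM final glucose for 15 min. Background came from 20 µM cytochalasin B wells. Scintillation counting, 8 wells per condition, mean ± SEM.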

[4] = tested on: 3T3-L1; assay: Induction of adipocytes differentiation in mouse 3T3L1 cells at > 200 uM treated after 48 hrs postconfluence measured after 8 days using MDI protocol; format: functional, cell-based
Outline: (§2)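 3T3-L1 cells were induced two days postconfluence in DMEM/10% FBS with compound plus 1 µM dexamethasone, 0.5 mM isobutylmethylxanthine and 1 µg/mL insulin. At 48 h they were refed with compound and 1 µg/mL insulin. From day 4 medium was DMEM/10% FBS, changed every second day. At day 8 cells were formaldehyde-fixed and stained with Oil Red O. Triplicate, three concentrations.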

[5] = tested on: MEF; assay: Apparent cytotoxicity against MEF at 100 uM; format: cell-based; details: mouse
[6] = molecular target: T1, Peroxisome proliferator-activated receptor gamma (Homo sapiens); assay: Agonist activity at human PPARgamma ligand binding domain expressed in MEF cells co-transfected with Gal4-responsive luciferase vector assessed as photinus/renilla luciferase activity at 30 uM by transactivation assay relative to control; format: cell-based; outline: as §1
[7] = tested on: 3T3-L1; assay: Induction of adipocytes differentiation in mouse 3T3L1 cells at > 200 uM treated after 48 hrs postconfluence measured after 8 days using DEX protocol; format: functional, cell-based
Outline: (§3)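 3T3-L1 cells were grown in DMEM with 10% calf serum. Two days postconfluence (day 0) they were induced in DMEM/10% FBS with compound plus 1 µM dexamethasone, then refed at 48 h with compound. From day 4 medium was DMEM/10% FBS, changed every second day. At day 8 cells were formaldehyde-fixed and stained for triacylglycerol with Oil Red O. Triplicate, three concentrations.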

[8] = tested on: 3T3-L1; assay: Induction of adipocytes differentiation in mouse 3T3L1 cells treated after 48 hrs postconfluence measured after 8 days using MDI protocol; format: functional, cell-based; outline: as §2
[9] = molecular target: T1, Peroxisome proliferator-activated receptor gamma (Homo sapiens); assay: Agonist activity at human PPARgamma ligand binding domain expressed in MEF cells co-transfected with Gal4-responsive luciferase vector assessed as photinus/renilla luciferase activity at 80 uM by transactivation assay relative to control; format: cell-based; outline: as §1
[10] = tested on: 3T3-L1; assay: Induction of adipocytes differentiation in mouse 3T3L1 cells treated after 48 hrs postconfluence measured after 8 days using DEX protocol; format: functional, cell-based; outline: as §3

SMILES: C/C=C\C=C/CC/C=C/C=C/C(=O)NCC(C)C
- fold change (FC) [1]: 2

SMILES: C/C=C/C=C\CC/C=C/C=C/C(=O)NCC(C)C
- fold change (FC) [1]: 2

SMILES: C/C=C\C#CCC/C=C\C=C\C(=O)NCC(C)C
- fold change (FC) [1]: 2

SMILES: CCCCCC/C=C\CCCCCCCC(=O)O
- fold change (FC) [2]: 10

SMILES: C/C=C/C=C\C/C=C\CCCCC/C=C/C(=O)NCC(C)C
- Activity [3]: Dose-dependent effect
- Activity [4]: inactive
- Activity [5]: Toxic
- fold change (FC) [6]: 10
- Activity [7]: inactive

SMILES: CCCCCCC/C=C/C=C/C(=O)NCC(C)C
- Activity [8]: Active
- fold change (FC) [9]: 4
- Activity [10]: Active
- Activity [5]: Toxic

Second part, the molecule after the results:

- fold change (FC) [2]: 10
SMILES: CCCCC/C=C\C/C=C\CCCCCCCC(=O)O

- fold change (FC) [2]: 10
SMILES: CC/C=C\C/C=C\C/C=C\CCCCCCCC(=O)O
